Active and inactive are the calls of the source. No cut-off for these calls is given here. Residues, ends and D or L forms follow the SMILES beside them.
How the values were obtained:
[1] = molecular target: T1, C-X-C chemokine receptor type 4 (Homo sapiens, UniProt P61073); test: Competitive binding affinity to CXCR4 receptor (unknown origin) expressed in CHO cells incubated for 40 mins by 12G5 antibody based fluorescence analysis; format: cell-based
[2] = molecular target: T1, C-X-C chemokine receptor type 4; test: Competitive binding affinity to CXCR4 in human SupT1 cells incubated for 40 mins by 12G5 antibody based fluorescence analysis; format: cell-based
[3] = test system: Human immunodeficiency virus 1; test: Antiviral activity against Human immunodeficiency virus 1 NL4-3 infected in human PBMC cells assessed as reduction in intracellular p24 level at 100 nM preincubated with cells 2 hrs followed by viral infection and measured after 24 hrs by ELISA; format: functional
Outline: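 PBMCs from healthy donors (2.5×10^6 cells/mL) were exposed to compound for 2 h, washed, and infected with HIV-1 NL4-3 at MOI 0.02 for 2 h at 37°C. Cells were washed, resuspended in complete medium and incubated 24 h. Cells were then lysed with protease inhibitor, and intracellular p24 was quantified by ELISA.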

[4] = molecular target: T1, C-X-C chemokine receptor type 4; test: Antagonist activity at CXCR4 receptor in human SupT1 cells assessed as inhibition of SDF-1alpha-induced calcium release at 1 uM preincubated for 2 to 3 mins followed by SDF-1alpha addition by Fluo-4AM dye based fluorescence assay relative to control; format: functional, cell-based
Outline: (§1)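 SupT1 cells loaded with Fluo-4AM (2 µM) plus probenecid (5 µM) for 30 min at 37°C in HBSS/20 mM HEPES, washed; 1×10⁶ cells/mL exposed to compound 2–3 min, then stimulated with 50 nM SDF-1α; fluorescence read at […]/510em.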

[5] = molecular target: T1, C-X-C chemokine receptor type 4; test: Inhibition of N-terminal flag-tagged CXCR4 (unknown origin) internalization expressed in CHO cells incubated for 45 mins and measured after 1 hr by FITC-labeled anti-flag antibody based fluorescence analysis
[6] = molecular target: T1, C-X-C chemokine receptor type 4; test: Antagonist activity at CXCR4 receptor in human SupT1 cells assessed as inhibition of SDF-1alpha-induced calcium release preincubated for 2 to 3 mins followed by SDF-1alpha addition by Fluo-4AM dye based fluorescence assay; format: functional, cell-based; outline: as §1
[7] = Stability of compound in water assessed as compound remaining at 1mM at 37 degC after 48 hrs by HPLC analysis relative to control; format: physicochemical; conditions: read-out: Stability

T1 sequence (P61073 whole entry): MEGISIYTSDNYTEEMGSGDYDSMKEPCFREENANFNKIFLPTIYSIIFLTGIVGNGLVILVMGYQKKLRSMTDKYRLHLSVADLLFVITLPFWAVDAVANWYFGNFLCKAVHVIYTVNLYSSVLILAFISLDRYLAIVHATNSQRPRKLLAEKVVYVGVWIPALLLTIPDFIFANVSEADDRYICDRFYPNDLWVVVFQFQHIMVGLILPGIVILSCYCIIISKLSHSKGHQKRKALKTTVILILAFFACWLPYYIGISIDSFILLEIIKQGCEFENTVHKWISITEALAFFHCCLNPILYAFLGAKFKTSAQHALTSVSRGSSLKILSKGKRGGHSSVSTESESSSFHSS

CC[C@H](C)[C@H](NC(=O)[C@H](CC(=O)O)NC(=O)CNC(=O)[C@H](CCCCN)NC(=O)[C@H](CCCNC(=N)N)NC(=O)[C@H](CCCCN)NC(=O)CCCCCN)C(=O)N[C@@H](CCCNC(=N)N)C(=O)N[C@@H](CCC(N)=O)C(=O)N[C@@H](C)C(=O)N[C@@H](Cc1cnc[nH]1)C(=O)N[C@@H](CS)C(N)=O (HELM PEPTIDE1{[NCCCCCC(=O)[*:2]].K.R.K.G.D.I.R.Q.A.H.C.[am]}$$$$V2.0)
IC50 [1]: > 50 µM | IC50 [2]: > 50 µM

CC[C@H](C)[C@H](NC(=O)[C@H](CC(=O)O)NC(=O)CNC(=O)[C@H](CCCCN)NC(=O)[C@H](CCCNC(=N)N)NC(=O)[C@H](CCCCN)NC(=O)CCCCCNC(=O)[C@@H](CCCNC(=N)N)NC(=O)[C@@H](CCCCN)NC(=O)[C@@H](CCCCN)NC(=O)[C@@H](CC(=O)O)NC(=O)[C@H]1CCCN1C(=O)[C@@H](CCCNC(=N)N)NC(=O)[C@@H](Cc1cnc[nH]1)NC(=O)[C@@H](Cc1c[nH]c2ccccc12)NC(=O)[C@@H](CO)NC(=O)[C@@H](C)NC(=O)CNC(=O)[C@H](N)CC(C)C)C(=O)N[C@@H](CCCNC(=N)N)C(=O)N[C@@H](CCC(N)=O)C(=O)N[C@@H](C)C(=O)N[C@@H](Cc1cnc[nH]1)C(=O)N[C@@H](CS)C(N)=O
inhibition [3]: Active | inhibition [4]: 100% | Activity [5]: inactive | inhibition [6]: Dose-dependent effect | remaining at 48 h, 1000 µM [7]: 95%

c1cc(CN2CCCNCCNCCCNCC2)ccc1CN1CCCNCCNCCCNCC1
Activity [3]: Active
